In ChEMBL document CHEMBL1649062, “Integration of lead optimization with crystallography for a membrane-bound ion channel target: discovery of a new class of AMPA receptor positive allosteric modulators” (J Med Chem, 2011):
Activity calls are given as the source filed them.

Assays:
Rattus norvegicus [1] = assay: Cognitive enhancing effect in Lister Hooded rat assessed as reversal of 24 hrs delay-induced cognitive deficit at 0.3 mg/kg, ip by novel object recognition test
Rattus norvegicus [2] = assay: Cognitive enhancing effect in Lister Hooded rat assessed as reversal of 24 hrs delay-induced cognitive deficit at 0.1 mg/kg, ip by novel object recognition test
[3] = Half life in cynomolgus monkey at 1 mg/kg, po; format: ADME, organism-based, Macaca fascicularis; parameters: dose 1 mg/kg, route oral; conditions: in vivo
Hepatocyte = assay: Intrinsic clearance in cryopreserved rat hepatocytes assessed per gram of tissue; format: ADME, cell-based, Liver
Outline: (§1)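 Cryopreserved hepatocytes at 70 000 cells/mL; intrinsic clearance expressed per gram of liver; single determination (human also n = 3).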

[4] = Volume of distribution at steady state in cynomolgus monkey at 0.25 mg/kg, iv and 1 mg/kg, po; format: ADME, organism-based, Macaca fascicularis; conditions: in vivo, read-out: Vdss
Outline: (§2)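 Male animals, n = 3 per species, given single iv and oral doses: Sprague-Dawley rat 2.5 iv / 3 po mg/kg; beagle dog 0.25 / 0.5; Göttingen minipig 0.5 / 1; cynomolgus monkey 0.25 / 1. Blood sampled; Vss from iv; bioavailability and Vss as mean [range]; Tmax as median [range].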

Glutamate receptor 2 [5] = biological target: T1, Glutamate receptor 2 (Homo sapiens, UniProt P42262); assay: Allosteric modulation of human recombinant GluA2 receptor flip isoform expressed in HEK293 cells assessed as potentiation of glutamate-induced calcium influx by Fluo-4/FLIPR method relative to cyclothiazide; format: cell-based
Outline: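 Stable GluA2 flip (unedited) cells seeded to confluence 2-3 days before assay; washed in HEPES buffer (145 NaCl, 5 KCl, 2 CaCl2, 1 MgCl2, 5.5 glucose, pH 7.3), loaded with 2 μM Fluo4-AM 60 min at room temperature. FLIPR dual addition: compound 5 min before 100 μM glutamate; fluorescence rise expressed against maximal cyclothiazide response, fitted pEC50 and Asym max; n ≥ 3.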

[6] = Distribution coefficient, log D of the compound; format: physicochemical; conditions: octanol/water
[7] = Half life in Sprague-Dawley rat at 3 mg/kg, po; format: ADME, organism-based; parameters: dose 3 mg/kg, route oral; conditions: in vivo
Brain [8] = assay: Drug level in Lister Hooded rat assessed per gram of tissue at 3 mg/kg, ip; format: ADME, organism-based; parameters: dose 3 mg/kg, route intraperitoneal; conditions: in vivo
Outline: (§3)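 Male Lister Hooded rats (n = 9-12/group) tested for reversal of a 24 h delay-induced deficit in novel object recognition. Significant doses flagged. Brain concentrations measured in the study animals at the end of the test.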

[9] = Intrinsic clearance in cryopreserved dog hepatocytes assessed per gram of tissue; format: ADME, cell-based, Canis lupus familiaris, Liver, Hepatocyte
Outline: as §1

Sus scrofa = assay: Hepatic blood flow in Gottingen minipig at 0.5 mg/kg, iv and 1 mg/kg, po; format: ADME, organism-based, Liver; conditions: pig, in vivo
Outline: (§4)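 Male animals, n = 3 per species, given single iv and oral doses. Values are mean and range. Blood clearance is also expressed as % of liver blood flow, taken as (mL/min)/kg: rat 85, dog 31, minipig 30, cynomolgus monkey 44.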

Rattus norvegicus [10] = assay: Neurotoxicity in Lister Hooded rat assessed proconvulsant effect at 30 mg/kg, ip by MEST test; format: toxicity, organism-based; parameters: dose 30 mg/kg, route intraperitoneal; conditions: in vivo
Outline: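 Male Lister Hooded rats pretreated with compound, saline vehicle or picrotoxin 30 min before corneal electroshock (CC50 about 60–70 mA, 0.1 ms); tonic and tonic-clonic seizure threshold scored; brain concentrations taken from satellite rats sampled right after testing.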

[11] = Tmax in Gottingen minipig at 1 mg/kg, po; format: ADME, organism-based, Sus scrofa; parameters: dose 1 mg/kg, route oral; conditions: pig, in vivo
Outline: as §2

[12] = Half life in Swiss Beagle dog at 0.5 mg/kg, po; format: ADME, organism-based, Canis lupus familiaris; parameters: dose 0.5 mg/kg, route oral; conditions: in vivo
[13] = Apparent permeability of the compound; format: ADME; conditions: not told
Outline: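 Artificial membrane permeability: donor holds 10 mM sample in pH 7.05 phosphate buffer with 0.5% hydroxypropylcyclodextrin. Membrane is 1.8% phosphatidylcholine and 1% cholesterol in decane. Donor and acceptor concentrations measured by LCMS after 3 h at room temperature; permeability expressed in nm/s.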

[14] = Cmax in cynomolgus monkey at 1 mg/kg, po; format: ADME, organism-based, Macaca fascicularis; parameters: dose 1 mg/kg, route oral; conditions: in vivo
[15] = Clearance in Sprague-Dawley rat at 2.5 mg/kg, iv and 3 mg/kg, po; format: ADME, organism-based; conditions: in vivo
Outline: as §4

[16] = Half life in Sprague-Dawley rat at 2.5 mg/kg, iv; format: ADME, organism-based; parameters: dose 2.5 mg/kg, route intravenous; conditions: in vivo
Outline: as §4

[17] = AUC ( 0 to t) in rat at 3 mg/kg, po; format: ADME, organism-based, Plasma; parameters: dose 3 mg/kg, route oral; conditions: plasma
[18] = Cmax in Gottingen minipig at 1 mg/kg, po; format: ADME, organism-based, Sus scrofa; parameters: dose 1 mg/kg, route oral; conditions: pig, in vivo
[19] = Half life in cynomolgus monkey at 0.25 mg/kg, iv; format: ADME, organism-based, Macaca fascicularis; parameters: dose 0.25 mg/kg, route intravenous; conditions: in vivo
Outline: as §4

[20] = Half life in Gottingen minipig at 1 mg/kg, po; format: ADME, organism-based, Sus scrofa; parameters: dose 1 mg/kg, route oral; conditions: pig, in vivo
[21] = Volume of distribution at steady state in Swiss Beagle dog at 0.25 mg/kg, iv and 0.5 mg/kg, po; format: ADME, organism-based, Canis lupus familiaris; conditions: in vivo, read-out: Vdss
Outline: as §2

[22] = Tmax in Sprague-Dawley rat at 3 mg/kg, po; format: ADME, organism-based; parameters: dose 3 mg/kg, route oral; conditions: in vivo
Outline: as §2

[23] = Oral bioavailability in Swiss Beagle dog at 0.5 mg/kg; format: ADME, organism-based, Canis lupus familiaris; conditions: in vivo
Outline: as §2

Canis familiaris = assay: Hepatic blood flow in Swiss Beagle dog at 0.25 mg/kg, iv and 0.5 mg/kg, po; format: ADME, organism-based, Canis lupus familiaris, Liver; conditions: in vivo
Outline: as §4

[24] = Volume of distribution at steady state in Sprague-Dawley rat at 2.5 mg/kg, iv and 3 mg/kg, po; format: ADME, organism-based; conditions: in vivo, read-out: Vdss
Outline: as §2

[25] = Intrinsic clearance in cryopreserved minipig hepatocytes assessed per gram of tissue; format: ADME, cell-based, Sus scrofa, Liver, Hepatocyte; conditions: pig
Outline: as §1

[26] = Clearance in rat at 3 mg/kg, po; format: ADME, organism-based; parameters: dose 3 mg/kg, route oral; conditions: in vivo
Outline: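 Rats dosed orally at 3 mg/kg; blood sampled via the hepatic portal vein and heart. Estimated clearance derived from in vivo hepatic extraction, taking rat liver blood flow as 85 (mL/min)/kg.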

Glutamate receptor 2 [27] = biological target: T1, Glutamate receptor 2; assay: Allosteric modulation of human recombinant GluA2 receptor flip isoform expressed in HEK293 cells assessed as potentiation of glutamate-induced calcium influx by Fluo-4/FLIPR method; format: cell-based
Outline: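 Stable GluA2 flip (unedited) cell line grown in DMEM/F12 with 10% FBS and seeded to confluence 2-3 days before use. Cells washed in HEPES buffer (pH 7.3) and loaded with 2 μM Fluo-4 AM for 60 min at room temperature. On FLIPR, compound was added 5 min before 100 μM glutamate. pEC50 and asymptotic maximum are relative to the maximal response to cyclothiazide, n ≥ 3.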

[28] = Cmax in rat at 3 mg/kg, po; format: ADME, organism-based; parameters: dose 3 mg/kg, route oral; conditions: in vivo
Rattus norvegicus [29] = assay: Hepatic blood flow in Sprague-Dawley rat at 2.5 mg/kg, iv and 3 mg/kg, po; format: ADME, organism-based, Liver; conditions: in vivo
Outline: as §4

[30] = Half life in Swiss Beagle dog at 0.25 mg/kg, iv; format: ADME, organism-based, Canis lupus familiaris; parameters: dose 0.25 mg/kg, route intravenous; conditions: in vivo
Outline: as §4

Brain [31] = assay: Drug level in Lister Hooded rat assessed per gram of tissue at 0.3 mg/kg, ip; format: ADME, organism-based; parameters: dose 0.3 mg/kg, route intraperitoneal; conditions: in vivo
Outline: as §3

Brain [32] = assay: Brain tissue binding in rat at 3 mg/kg, po; format: ADME, organism-based; parameters: dose 3 mg/kg, route oral; conditions: in vivo
Brain [33] = assay: Drug level in Lister Hooded rat assessed per gram of tissue at 1 mg/kg, ip; format: ADME, organism-based; parameters: dose 1 mg/kg, route intraperitoneal; conditions: in vivo
Outline: as §3

Cynomolgus monkey = assay: Hepatic blood flow in cynomolgus monkey at 0.25 mg/kg, iv and 1 mg/kg, po; format: ADME, organism-based, Macaca fascicularis, Liver; conditions: in vivo
Outline: as §4

Rattus norvegicus [34] = assay: Cognitive enhancing effect in Lister Hooded rat assessed as reversal of 24 hrs delay-induced cognitive deficit at 1 mg/kg, ip by novel object recognition test

T1 sequence (P42262 whole entry, canonical isoform): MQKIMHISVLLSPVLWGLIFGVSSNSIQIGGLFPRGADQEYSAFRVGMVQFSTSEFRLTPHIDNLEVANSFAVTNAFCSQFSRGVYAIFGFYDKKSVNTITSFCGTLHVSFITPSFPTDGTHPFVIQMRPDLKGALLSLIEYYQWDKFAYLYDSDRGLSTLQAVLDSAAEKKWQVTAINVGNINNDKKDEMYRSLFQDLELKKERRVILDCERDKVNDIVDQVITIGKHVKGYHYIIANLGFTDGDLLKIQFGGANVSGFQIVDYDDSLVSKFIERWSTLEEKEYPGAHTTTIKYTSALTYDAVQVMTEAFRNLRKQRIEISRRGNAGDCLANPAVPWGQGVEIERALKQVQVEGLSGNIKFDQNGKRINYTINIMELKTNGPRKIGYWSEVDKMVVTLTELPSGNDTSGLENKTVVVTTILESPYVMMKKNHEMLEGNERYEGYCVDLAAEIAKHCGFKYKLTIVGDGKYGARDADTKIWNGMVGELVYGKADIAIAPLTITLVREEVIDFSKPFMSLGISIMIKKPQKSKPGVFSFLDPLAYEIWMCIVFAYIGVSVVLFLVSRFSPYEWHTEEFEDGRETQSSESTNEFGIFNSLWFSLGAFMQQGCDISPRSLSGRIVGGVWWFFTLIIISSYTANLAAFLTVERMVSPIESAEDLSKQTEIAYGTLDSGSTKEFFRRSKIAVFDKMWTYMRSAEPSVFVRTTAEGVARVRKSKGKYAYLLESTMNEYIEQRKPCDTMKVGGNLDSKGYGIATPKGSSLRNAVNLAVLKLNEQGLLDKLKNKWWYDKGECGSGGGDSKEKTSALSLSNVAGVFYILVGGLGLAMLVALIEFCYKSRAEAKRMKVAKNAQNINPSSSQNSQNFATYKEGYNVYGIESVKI

O=C(c1ccc(-n2nc(C(F)(F)F)c3c2CCCC3)cc1)N1CCCC1
Activity (Rattus norvegicus [1]): Active | Activity (Rattus norvegicus [2]): Active | half-life [3]: 84 min | CL (Hepatocyte): 2.3 mL/min/g | Vd [4]: 1.6 L/kg | Activity (Glutamate receptor 2 [5]): 123% | logD [6]: 3 | half-life [7]: 138 min | Drug uptake (Brain [8]): 542 ng/g | CL [9]: 2.6 mL/min/g | QH (Sus scrofa): 77% | Activity (Rattus norvegicus [10]): Non-toxic | Tmax [11]: 30 min | half-life [12]: 54 min | Papp [13]: 41.5 ×10⁻⁶ cm/s | Cmax [14]: 5 ng/mL | clearance [15]: 40 mL/min/kg | half-life [16]: 84 min | AUC(0-t) [17]: 472 ng·h/mL | Cmax [18]: 29 ng/mL | half-life [19]: 30 min | half-life [20]: 270 min | Vd [21]: 3.4 L/kg | Tmax [22]: 30 min | bioavailability [23]: 12% | QH (Canis familiaris): 100% | Vd [24]: 4.8 L/kg | CL [25]: 7 mL/min/g | CL/F [26]: 12 mL/min/kg | EC50 (Glutamate receptor 2 [27]): 10 µM | Cmax [28]: 228 ng/mL | QH (Rattus norvegicus [29]): 47% | half-life [30]: 78 min | Drug uptake (Brain [31]): 19 ng/g | Brain tissue binding (% bound) (Brain [32]): 99.4% | Drug uptake (Brain [33]): 97 ng/g | QH (Cynomolgus monkey): 86% | Activity (Rattus norvegicus [34]): Active
